Measured values reported in ChEMBL document CHEMBL1137530, “The discovery of substituted 4-(3-hydroxyanilino)-quinolines as potent RET kinase inhibitors” (Bioorg Med Chem Lett, 2007).
Activity calls are given as the source filed them. No cut-off for these calls is given here.

Legend:
[1] = target: T1, Proto-oncogene tyrosine-protein kinase receptor Ret (Homo sapiens, UniProt P07949); experiment: Inhibition of RET kinase expressed in Sf9 cells at 5000 nm
Method in brief: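 RET kinase domain (intracellular aa 713–1072, short isoform), expressed in Sf9 insect cells and Ni-purified. 100 ng enzyme was screened at a single 5000 nM concentration, in triplicate. Reaction: MOPS pH 7.4, MgCl2, ATP (100 µM stock) plus [γ-33P]ATP 1 µCi, and poly(Glu-Tyr) substrate, 30 min at room temperature. Stopped with 0.5% H3PO4, filtered on phosphocellulose, read as scintillation cpm (mean of three).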

[2] = target: T1, Proto-oncogene tyrosine-protein kinase receptor Ret; experiment: Inhibition of RET kinase in Sf9 cells; assay type: cell-based
[3] = target: Angiopoietin-1 receptor (Homo sapiens) (UniProt Q02763); experiment: Inhibitory of TIE2
Chain of Angiopoietin-1 receptor (Homo sapiens) (Q02763 whole entry): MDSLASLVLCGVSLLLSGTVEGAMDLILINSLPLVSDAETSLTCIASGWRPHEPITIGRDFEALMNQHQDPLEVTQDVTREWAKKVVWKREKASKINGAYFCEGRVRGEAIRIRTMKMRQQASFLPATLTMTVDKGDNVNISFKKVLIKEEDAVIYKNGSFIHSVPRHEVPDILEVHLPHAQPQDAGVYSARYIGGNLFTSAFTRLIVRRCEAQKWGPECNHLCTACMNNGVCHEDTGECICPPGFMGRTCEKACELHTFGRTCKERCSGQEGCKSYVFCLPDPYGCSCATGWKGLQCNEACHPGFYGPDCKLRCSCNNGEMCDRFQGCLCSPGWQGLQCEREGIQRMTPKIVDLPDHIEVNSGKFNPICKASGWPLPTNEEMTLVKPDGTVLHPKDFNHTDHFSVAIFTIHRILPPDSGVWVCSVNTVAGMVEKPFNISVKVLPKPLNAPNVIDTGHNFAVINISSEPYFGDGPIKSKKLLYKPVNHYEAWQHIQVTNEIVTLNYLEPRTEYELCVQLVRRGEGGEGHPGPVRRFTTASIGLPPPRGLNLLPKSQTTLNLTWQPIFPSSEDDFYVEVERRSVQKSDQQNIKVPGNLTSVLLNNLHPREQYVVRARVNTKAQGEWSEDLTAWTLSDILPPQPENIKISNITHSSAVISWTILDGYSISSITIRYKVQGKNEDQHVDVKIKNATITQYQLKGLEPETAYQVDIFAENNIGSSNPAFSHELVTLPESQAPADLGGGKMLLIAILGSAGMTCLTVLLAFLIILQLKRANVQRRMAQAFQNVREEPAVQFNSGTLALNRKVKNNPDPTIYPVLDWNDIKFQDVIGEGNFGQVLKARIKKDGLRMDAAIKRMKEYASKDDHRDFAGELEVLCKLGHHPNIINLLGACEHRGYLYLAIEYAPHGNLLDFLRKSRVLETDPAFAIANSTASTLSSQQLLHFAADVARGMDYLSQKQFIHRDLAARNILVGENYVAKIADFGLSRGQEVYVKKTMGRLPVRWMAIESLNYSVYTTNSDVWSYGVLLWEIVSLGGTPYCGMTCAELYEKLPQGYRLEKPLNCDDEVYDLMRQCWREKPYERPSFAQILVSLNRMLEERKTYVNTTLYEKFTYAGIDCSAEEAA

[4] = target: Proto-oncogene tyrosine-protein kinase Src (Homo sapiens) (UniProt P12931); experiment: Inhibitory of c-SRC
Chain of Proto-oncogene tyrosine-protein kinase Src (Homo sapiens) (P12931 2-536 limits assumed): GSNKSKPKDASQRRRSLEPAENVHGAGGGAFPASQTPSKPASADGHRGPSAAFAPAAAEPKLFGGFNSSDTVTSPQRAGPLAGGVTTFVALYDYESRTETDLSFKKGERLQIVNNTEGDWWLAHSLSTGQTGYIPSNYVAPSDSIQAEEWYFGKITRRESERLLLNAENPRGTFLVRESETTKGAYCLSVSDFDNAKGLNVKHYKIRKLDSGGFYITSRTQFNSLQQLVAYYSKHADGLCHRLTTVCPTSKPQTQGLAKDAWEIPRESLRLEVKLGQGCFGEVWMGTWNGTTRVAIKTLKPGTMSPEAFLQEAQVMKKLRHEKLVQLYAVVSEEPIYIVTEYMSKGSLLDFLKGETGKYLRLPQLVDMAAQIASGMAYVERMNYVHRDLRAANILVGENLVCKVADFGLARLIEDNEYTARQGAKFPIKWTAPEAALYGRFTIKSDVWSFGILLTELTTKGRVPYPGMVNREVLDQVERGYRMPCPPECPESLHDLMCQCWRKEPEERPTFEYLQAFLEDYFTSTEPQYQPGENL

SK-N-MC = experiment: Inhibition of chimeric human EGFR/RET kinase expressed in SK-N-MC cells after 1 hr by Western blotting; assay type: cell-based
[5] = target: Vascular endothelial growth factor receptor 2 (Homo sapiens) (UniProt P35968); experiment: Inhibitory of VEGFR2
Chain of Vascular endothelial growth factor receptor 2 (Homo sapiens) (P35968 whole entry): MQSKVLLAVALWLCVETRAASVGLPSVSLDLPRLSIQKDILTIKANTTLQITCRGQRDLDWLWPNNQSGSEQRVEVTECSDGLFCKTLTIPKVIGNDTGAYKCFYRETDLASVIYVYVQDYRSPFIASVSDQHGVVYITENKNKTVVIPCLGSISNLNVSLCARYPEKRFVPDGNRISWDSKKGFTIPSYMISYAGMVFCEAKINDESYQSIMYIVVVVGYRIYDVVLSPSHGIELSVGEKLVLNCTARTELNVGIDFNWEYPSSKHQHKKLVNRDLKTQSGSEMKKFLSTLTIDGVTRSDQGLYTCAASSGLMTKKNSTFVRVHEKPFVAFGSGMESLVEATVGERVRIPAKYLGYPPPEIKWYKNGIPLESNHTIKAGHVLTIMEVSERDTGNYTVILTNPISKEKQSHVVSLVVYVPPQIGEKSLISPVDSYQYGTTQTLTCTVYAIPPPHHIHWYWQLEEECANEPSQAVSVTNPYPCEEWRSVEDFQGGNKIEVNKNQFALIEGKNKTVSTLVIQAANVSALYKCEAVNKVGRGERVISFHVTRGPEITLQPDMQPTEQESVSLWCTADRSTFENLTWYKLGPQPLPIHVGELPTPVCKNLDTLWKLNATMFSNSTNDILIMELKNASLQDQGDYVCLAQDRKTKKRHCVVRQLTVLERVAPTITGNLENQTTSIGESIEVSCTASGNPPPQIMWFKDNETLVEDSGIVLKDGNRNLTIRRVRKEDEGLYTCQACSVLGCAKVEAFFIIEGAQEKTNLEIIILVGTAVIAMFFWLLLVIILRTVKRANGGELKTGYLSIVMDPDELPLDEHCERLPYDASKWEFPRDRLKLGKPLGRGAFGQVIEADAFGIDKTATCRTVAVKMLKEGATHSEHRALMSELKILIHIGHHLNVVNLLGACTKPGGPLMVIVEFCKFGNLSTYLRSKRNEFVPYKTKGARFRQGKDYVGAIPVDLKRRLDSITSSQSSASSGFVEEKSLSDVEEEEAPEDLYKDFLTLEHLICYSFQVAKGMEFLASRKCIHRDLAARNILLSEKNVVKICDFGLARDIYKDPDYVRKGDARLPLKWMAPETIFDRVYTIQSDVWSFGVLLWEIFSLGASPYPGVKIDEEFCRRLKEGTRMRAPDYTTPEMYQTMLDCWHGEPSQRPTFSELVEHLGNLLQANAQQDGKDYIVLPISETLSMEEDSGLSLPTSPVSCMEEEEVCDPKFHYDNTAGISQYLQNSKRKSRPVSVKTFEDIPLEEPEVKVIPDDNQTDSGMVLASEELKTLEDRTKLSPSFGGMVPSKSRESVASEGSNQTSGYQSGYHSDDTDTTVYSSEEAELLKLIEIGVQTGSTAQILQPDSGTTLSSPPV

[6] = target: Tyrosine-protein kinase Lyn (Homo sapiens) (UniProt P07948); experiment: Inhibitory of lyn
Chain of Tyrosine-protein kinase Lyn (Homo sapiens) (P07948 2-512 limits assumed): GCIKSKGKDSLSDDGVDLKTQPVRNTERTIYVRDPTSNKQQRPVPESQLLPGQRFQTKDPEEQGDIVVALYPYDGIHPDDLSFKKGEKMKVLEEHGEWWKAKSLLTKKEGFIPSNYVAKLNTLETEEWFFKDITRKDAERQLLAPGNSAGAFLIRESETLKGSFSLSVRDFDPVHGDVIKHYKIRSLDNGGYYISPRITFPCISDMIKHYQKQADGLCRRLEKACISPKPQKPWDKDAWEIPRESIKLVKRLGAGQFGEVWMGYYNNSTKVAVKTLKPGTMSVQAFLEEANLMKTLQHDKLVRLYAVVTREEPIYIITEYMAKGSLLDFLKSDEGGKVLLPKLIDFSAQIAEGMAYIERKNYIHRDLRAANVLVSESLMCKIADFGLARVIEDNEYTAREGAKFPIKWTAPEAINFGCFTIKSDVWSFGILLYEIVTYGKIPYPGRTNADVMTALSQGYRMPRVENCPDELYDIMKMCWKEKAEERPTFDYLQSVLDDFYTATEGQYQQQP

T1 sequence (P07949 whole entry, the tested form may be a part, canonical isoform): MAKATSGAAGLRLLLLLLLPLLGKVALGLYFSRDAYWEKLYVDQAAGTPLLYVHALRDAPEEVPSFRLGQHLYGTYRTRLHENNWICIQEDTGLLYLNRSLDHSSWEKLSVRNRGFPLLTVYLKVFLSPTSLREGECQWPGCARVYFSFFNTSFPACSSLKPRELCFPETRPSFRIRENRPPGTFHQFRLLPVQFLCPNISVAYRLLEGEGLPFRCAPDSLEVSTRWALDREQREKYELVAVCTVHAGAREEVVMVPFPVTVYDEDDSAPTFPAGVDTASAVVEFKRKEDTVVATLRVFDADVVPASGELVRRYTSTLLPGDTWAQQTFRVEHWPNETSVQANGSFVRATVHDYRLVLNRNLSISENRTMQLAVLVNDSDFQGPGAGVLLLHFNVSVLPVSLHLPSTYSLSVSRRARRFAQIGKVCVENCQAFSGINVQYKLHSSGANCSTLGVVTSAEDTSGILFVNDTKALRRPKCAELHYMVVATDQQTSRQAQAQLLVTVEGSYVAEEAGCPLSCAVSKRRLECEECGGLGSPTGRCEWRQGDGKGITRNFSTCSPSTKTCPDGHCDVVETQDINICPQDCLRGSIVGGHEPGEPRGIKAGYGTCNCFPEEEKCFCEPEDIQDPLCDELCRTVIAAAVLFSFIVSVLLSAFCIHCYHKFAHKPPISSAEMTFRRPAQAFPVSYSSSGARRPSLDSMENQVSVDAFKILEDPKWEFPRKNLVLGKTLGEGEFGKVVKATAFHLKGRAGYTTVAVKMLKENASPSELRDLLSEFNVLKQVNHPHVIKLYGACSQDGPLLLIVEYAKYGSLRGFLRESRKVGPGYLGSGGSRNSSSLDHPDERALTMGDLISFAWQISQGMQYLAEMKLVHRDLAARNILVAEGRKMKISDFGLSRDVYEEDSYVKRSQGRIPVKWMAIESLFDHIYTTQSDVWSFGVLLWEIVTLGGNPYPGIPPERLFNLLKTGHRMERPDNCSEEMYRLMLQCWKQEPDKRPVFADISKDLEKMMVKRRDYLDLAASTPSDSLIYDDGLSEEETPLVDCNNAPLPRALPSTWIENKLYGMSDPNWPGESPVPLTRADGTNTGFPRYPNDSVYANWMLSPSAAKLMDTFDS

Structure (SMILES) | Activity [1] | IC50 [2] | other results
NS(=O)(=O)c1ccc(-c2cnc3c(c2)/C(=C/c2cc(Br)c(O)c(Br)c2)C(=O)N3)cc1 | 355 cpm | – | –
CS(=O)(=O)Cc1ccc(N/C=C2\C(=O)Nc3ccc4ncsc4c32)cc1 | 1310 cpm | – | –
COc1cc2ncnc(Nc3ccc(Cl)c(O)c3)c2cc1OC | 298 cpm | – | –
CN(C)S(=O)(=O)c1ccc(N/C=C2\C(=O)Nc3ccc4ncccc4c32)cc1 | 1210 cpm | – | –
Cc1ccc(O)cc1Nc1ccnc2cc(-c3csc(CN4CCOCC4)n3)c(S(C)(=O)=O)cc12 | – | 0.034 µM | Activity [3]: Active; Activity [4]: Active; ED50 (SK-N-MC): 0.045 µM; Activity [5]: Active; Activity [6]: Active
O=C1Nc2ccc3ncsc3c2/C1=C/Nc1ccc2c(c1)CS(=O)(=O)C2 | 428 cpm | – | –
Cc1ccc(O)cc1Nc1ccnc2ccc(S(C)(=O)=O)cc12 | – | – | Activity [3]: Active; Activity [4]: Active; Activity [5]: Active; Activity [6]: Active
Cc1ccc(O)cc1Nc1ccnc2ccc(S(=O)(=O)NCC3CC3)cc12 | – | 0.09 µM | –
O=C1Nc2ccc3ncsc3c2/C1=C/c1c[nH]cn1 | 950 cpm | – | –
Cc1ccc(O)cc1Nc1ccnc2ccc(C(=O)NC(C)C)cc12 | – | 0.095 µM | –

The next lines start with results.

Activity [1] | IC50 [2] | Structure (SMILES) | other results
– | 0.1 µM | Oc1cccc(Nc2c(Cl)cnc3cc(-c4cncs4)ccc23)c1 | –
460 cpm | – | CS(=O)(=O)c1ccc2nccc(Nc3cc(O)c(F)cc3Cl)c2c1 | –
– | 0.006 µM | Oc1cccc(Nc2ccnc3cc(-c4ccccn4)ccc23)c1 | –
– | 0.085 µM | Oc1cc(Nc2ccnc3cc(-c4cc5ccccc5o4)ccc23)ccc1Br | –
– | > 1 µM | Cc1ccc(O)cc1Nc1cc(C(F)(F)F)nc2cc(-c3ccncc3)ccc12 | –
– | > 1 µM | Oc1cc(Nc2ccnc3cc(-c4ccc(CN5CCOCC5)o4)c(Cl)cc23)c(Cl)cc1F | –
– | 0.025 µM | OCc1nc(-c2ccc3c(Nc4cc(O)c(F)cc4Cl)ccnc3c2)cs1 | –
– | 0.075 µM | Cc1ccc(O)cc1Nc1ccnc2cc(-c3ccccn3)ccc12 | –
– | 0.075 µM | Oc1cc(Nc2ccnc3cc(-c4cccc(CNCCN5CCOCC5)c4)ccc23)c(F)cc1Cl | –
